Test results: the EternaBench riboswitch data

Tested on: MS2 coat protein
Assay: apparent Kd, MS2 coat protein; higher = weaker binding; RNA-MaP array; FMN 200 µM where present
Outline: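 Green signal was scaled to red-channel RNA signal and control-cluster median Fmax, and the apparent Kd was taken as the median of filtered per-cluster binding-curve fits. The binding series used SNAP-549-labelled MS2 coat protein from 0.7 or 1.5 nM, doubling to 3 µM, on designs transcribed by stalled E. coli RNA polymerase on Illumina sequencing-chip clusters. Each series ran without and then with constant ligand in 100 mM Tris-HCl pH 7.5, 80 mM KCl, 4 mM MgCl2, BSA, DTT, yeast tRNA and Tween-20.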

[1] = designed as: ON switch for flavin mononucleotide, no ligand
[2] = ligand present: flavin mononucleotide, designed as: ON switch for flavin mononucleotide
[3] = designed as: OFF switch for flavin mononucleotide, no ligand
[4] = ligand present: flavin mononucleotide, designed as: OFF switch for flavin mononucleotide

Row | Sequence | apparent Kd [1] [µM] | apparent Kd [2] [µM] | apparent Kd [3] [µM] | apparent Kd [4] [µM]
1 | UUAUUUGUACAAGGAUAUCUAUUAUAUUCACGUCCUACAUGAGGAUCACCCAUGUUAUAUAUUUUAGAGAAGGUGUAUUGUCUG | 0.0319 | 0.0353 | – | –
2 | UCCUCACAUGAGGAUCACCCAUGUCAGGAUAUCUGCGAGCAUUGGCCAAGGCCGCUCAGGAGAAGGGACGUCAA | – | – | 0.0171 | 0.0274
3 | AGCAGACGAGGAUAUGAUAAAGAUCACAUGAGGAUCACCCAUGUAGCGUCGAUAGACGCAUCAGAAGGCGUCUGCU | – | – | 0.0161 | 0.0165
4 | GGAUAGGACAGAGGAUAUACGUGCUAGAGAUACUAGGAAAAUUUCCUCACAUGAGGAUCACCCAUGUAGAAGGCUGUCCUAUCG | – | – | 0.305 | 0.0517
5 | CGAGUGUAAGGAUAUUCGGCGCCAGGGAACAACCUAGCGUAGAAGAAGGUACAUGAGGAUCACCCAUGUGGUUA | – | – | 0.269 | 0.0224
6 | CCUAAACAUGAGGAUCACCCAUGUGAGGAUAUGAUGCAGCAGUGGUCUACGCUGUGCAUCAGAAGGUACAUGGU | – | – | 0.0808 | 0.12
7 | AACCUAUUACAGAAGGCCAGCUACAUGAGGAUCACCCAUGUCGAGUCAUGGAGGAUAUGUAGUAAUUUACUCACAGAUGAGUGA | 0.0229 | 0.00507 | – | –
8 | GGGCCCGGAGGAUAUACAUGAGGAUCACCCAUGUAGGGCCCGGGUAUUCCCGGGUUUUGUAGAAGGCCGGGCCC | – | – | – | 0.0301
9 | AGUGUAUCCCUAGGAUAUGCACAUGAGGAUCACCCAUGUAAACCCGCGCAGGCUCUUCUCAUGUCGCAGAAGGAGGGACCCGGA | – | – | 0.311 | 0.0396
10 | GGGAACAUCGGAGGAUAUCAUGUAAAUACAUGAGGAUCACCCAUGUCGAUGGAGACAUCGGAGAUUGAGAAGGCCGAUGUACCG | 0.173 | 0.00966 | – | –
11 | CGCACUGAUAGAGGAUAUGUUUAACAUGAGGAUCACCCAUGUGUACAAGUAUCAAUAUUUAUGUAACAGAAGGCUAUUAGUGCG | – | – | 0.00577 | 0.00547
12 | GGAUAGUGUCGUUAUCCGUAGCGAACAUGAGGAUCACCCAUGUAGGAUAUGUUAUUAAACUAAUAACAGAAGGACGUUGGUCUC | – | – | 0.0662 | 0.434
13 | GUAUAUCACUAAGGAUAUCUGUAAUAUGUUGAAACAUGAGGAUCACCCAUGUUCAUGUAUUUAUAGGAGAAGGUAGAGAUAUAC | 0.00434 | 0.00415 | – | –
14 | UGCCCAAAUGGGCCGUGGCAGCGUGAGGAUAUGGGUUGGAUACAUGAGGAUCACCCAUGUUCCUCCUAGAAGGCACUUGUAACC | 0.183 | 0.0415 | – | –
15 | UUCUGGCUAGGAUAUACAGUGUCCACGAGUUAGUUGCCCUAACAUGAGGAUCACCCAUGUAGAAGGAGCGAGAA | – | – | 0.0482 | 0.0837
16 | AAUCGAUCAACAGGAUAUGCGCAAUGAUCUGAACAUGAGGAUCACCCAUGUGCAGAAGGGUUGGUCAUCUUUUGGGACGAGACA | – | – | 0.101 | 0.311
17 | GAUUACAUGAGGAUCACCCAUGUACAGGUGAUUCUCGGUACGAGAAGGGCGGAGGGUCACCACACGCAGGAUAUCGAGCAAAGG | – | – | 0.231 | 0.0654
18 | AAGUAGGUAGGAUAUGCAUAGAUAUACAUUCAUGUGGAUUUACAUGAGGAUCACCCAUGUAGAAGGACCUAAUA | – | – | 0.0375 | 0.136

Row | Sequence | apparent Kd [1] [µM] | apparent Kd [2] [µM] | apparent Kd [3] [µM] | apparent Kd [4] [µM]
19 | CAGUACUGAGGAUAUACAUGAGGAUCACCCAUGUAUCCAAGCUAGGAAACUAGCAAAUGUAGAAGGCAGUACUG | – | – | 0.0341 | 0.519
20 | UAAAUCUUGUAAGGAUAUACACGAGAUUCAAGUGUAGAAGGUACUUACAUGAGGAUCACCCAUGUAUACAUGGAUAAUAGAUAU | 0.211 | 0.0645 | – | –
21 | AUAUCCGAAGCAGGAUAUCGACGAGGUGUCGAGGUAGAGCGUACUCACAUGAGGAUCACCCAUGUCGAGAAGGGCUACAGGAUA | – | – | 0.0278 | 0.0522
22 | AAUGGCGCGAUAGCGCUAAUUAAAACAUGAGGAUCACCCAUGUAGGAUAUCCUACCGAAAUGGUAGGAGAAGGACAAGCAAUGA | – | – | 0.0235 | 0.0187
23 | UUGUUCUGAGGAUAUACAUGAGGAUCACCCAUGUGUUUCUGCUUGGUGACUAGCGAAUGUAGAAGGCUGUUCUC | – | – | 0.0336 | 0.0356
24 | UUUUAUUAGUAAGGAUAUACUAGCGAUUAGCUUGUAGAAGGUACAGUCUUAUGUAUAACAUGUUAACAUGAGGAUCACCCAUGU | 0.0595 | 0.0361 | – | –
25 | CUAUGAACGAUAGGAUAUACUGAGGUUGAGUGGGUAGAAGGAUCGAUAGUGGAGAAGACAUGAGGAUCACCCAUGUUAUGGAUU | 0.552 | 0.17 | – | –
26 | UGUGCGUUGAUCUUCGAUCGUUGUACAUGAGGAUCACCCAUGUAGGAUAUUCUAAGACGCAGAUAGGAGAAGGACAUUGGUUUU | – | – | 0.0101 | 0.0176
27 | AUGCCUUAUGUAGGAUAUGCAUAGAGUUGCUAUGCAGAAGGACAUGAGGAUCACCCAUGUAUGUAUACCAUACAUAUCUGGCAU | – | – | 0.0356 | 0.316
28 | GAUUCACAUGAGGAUCACCCAUGUGAGGAUAUAGUGCAGGAGGUGGAUGCCCGCCUCUCUAGAAGGCACACGGG | – | – | 0.0219 | 0.0245
29 | AGGUGACAUGAGGAUCACCCAUGUUGCAUAAAACAAGGAUAUGGGUGGCGGGAUCGCCAAUCAGAAGGUGUUCCGA | 0.0441 | 0.0369 | – | –
30 | CCGGAAGUAGAGGAUAUCGUAUCGGAUACGAUACGAGAAGGCUAUACAUGAGGAUCACCCAUGUGUCCUACCGG | – | – | 0.0246 | 0.0333
31 | UUGCUACAUGAGGAUCACCCAUGUCAGGAUAUAGUGCAUAGCGUGGAAGCUCUGUCGAUUAGAAGGGACUGUCU | – | – | 0.0253 | 0.0274
32 | GCGUUCAUGUAGAAGGUACCUACAACAAAUUAUAACCGCUAGACACAUGAGGAUCACCCAUGUUGUAAGGAUAUACAUGAACGC | 0.0252 | 0.0171 | – | –
33 | GGGUACAUCGGAGGAUAUCAUGUAAAUACAUGAGGAUCACCCAUGUCGAUCGAGACAUCGGAGAUUGAGAAGGCCGAUGUACCG | 0.163 | 0.286 | – | –
34 | AAGGCAAUGUCAUGCCCACCGGACAGAAGGCAAUGUGGGCAGCCCGACAUGAGGAUCACCCAUGUUGAGGAUAUGUCCCGUCCU | – | – | 0.00272 | 0.00285
35 | GGUAAACAUGAGGAUCACCCAUGUAAUAAUAUGGGAGGAUAUGGGAAUUAAUUAAUUAAACCAGAAGGCCUAAUUG | 0.216 | 0.0256 | – | –
36 | CGCUACUACCAGAAGGACAUGAGGAUCACCCAUGUAGGAUAUGGGUUACAAGUACCAGUGUAAAGAAACUACGCUACGUUUGCG | 0.0472 | 0.00779 | – | –
